What was measured:
[1] = biological target: Sodium-dependent dopamine transporter (Homo sapiens, UniProt Q01959); assay: Displacement of [125I]RTI-55 from human DAT receptor expressed in canine kidney cells; format: cell-based
How it was run: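 Competition binding against [¹²⁵I]RTI-55 in canine kidney cells stably transfected with human DAT. Ki in nM, geometric mean ± SD of at least three separate experiments, each run in triplicate.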

[2] = biological target: Sodium-dependent noradrenaline transporter (Homo sapiens, UniProt P23975); assay: Displacement of [3H]nisoxetine from human NET receptor expressed in HEK293 cells; format: cell-based
[3] = species on record: Homo sapiens; assay: Selectivity for human NET over human SERT
How it was run: (§1)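 Competition binding in stably transfected cells expressing human transporters: NET vs [3H]nisoxetine and SERT vs [3H]citalopram in HEK-293 cells; DAT vs [125I]RTI-55 in canine kidney cells. Ki as geometric mean of at least three experiments in triplicate; selectivity as ratio of SERT or DAT Ki to NET Ki.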

[4] = species on record: Homo sapiens; assay: Selectivity for human NET over human DAT; how it was run: as §1
[5] = biological target: Sodium-dependent serotonin transporter (Homo sapiens, UniProt P31645); assay: Displacement of [3H]citalopram from human SERT receptor expressed in HEK293 cells; format: cell-based
How it was run: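 Competition binding against [³H]citalopram in HEK-293 cells stably transfected with human SERT. Ki in nM, geometric mean ± SD of at least three separate experiments, each run in triplicate.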

[6] = Lipophilicity, log P at pH 7.4; format: physicochemical; settings: buffer
How it was run: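 Radiotracer (~5–10 μCi) in 2 mL 1-octanol plus 2 mL 0.02 M sodium phosphate buffer, pH 7.4. Vortexed 10 min at room temperature, centrifuged 5 min. 0.5 mL of each layer gamma-counted and decay corrected. log P = log(octanol counts/buffer counts), done three times and averaged.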

Chain of Sodium-dependent dopamine transporter (Q01959 whole entry): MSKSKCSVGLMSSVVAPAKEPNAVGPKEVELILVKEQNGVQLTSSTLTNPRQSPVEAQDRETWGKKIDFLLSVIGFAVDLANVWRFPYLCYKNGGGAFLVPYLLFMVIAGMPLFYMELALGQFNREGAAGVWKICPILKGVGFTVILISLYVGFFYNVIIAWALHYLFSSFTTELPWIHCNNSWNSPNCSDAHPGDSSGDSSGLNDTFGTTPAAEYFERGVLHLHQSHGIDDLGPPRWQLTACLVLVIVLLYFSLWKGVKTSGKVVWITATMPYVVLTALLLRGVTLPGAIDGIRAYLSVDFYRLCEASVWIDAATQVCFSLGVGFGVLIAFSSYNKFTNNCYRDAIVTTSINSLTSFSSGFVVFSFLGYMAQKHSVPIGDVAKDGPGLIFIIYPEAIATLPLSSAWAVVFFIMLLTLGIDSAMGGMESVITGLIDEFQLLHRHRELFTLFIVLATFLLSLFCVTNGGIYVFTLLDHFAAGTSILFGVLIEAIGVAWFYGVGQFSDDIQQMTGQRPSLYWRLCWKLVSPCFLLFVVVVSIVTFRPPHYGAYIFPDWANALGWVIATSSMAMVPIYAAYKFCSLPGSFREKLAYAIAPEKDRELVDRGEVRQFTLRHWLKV
Chain of Sodium-dependent serotonin transporter (P31645 whole entry): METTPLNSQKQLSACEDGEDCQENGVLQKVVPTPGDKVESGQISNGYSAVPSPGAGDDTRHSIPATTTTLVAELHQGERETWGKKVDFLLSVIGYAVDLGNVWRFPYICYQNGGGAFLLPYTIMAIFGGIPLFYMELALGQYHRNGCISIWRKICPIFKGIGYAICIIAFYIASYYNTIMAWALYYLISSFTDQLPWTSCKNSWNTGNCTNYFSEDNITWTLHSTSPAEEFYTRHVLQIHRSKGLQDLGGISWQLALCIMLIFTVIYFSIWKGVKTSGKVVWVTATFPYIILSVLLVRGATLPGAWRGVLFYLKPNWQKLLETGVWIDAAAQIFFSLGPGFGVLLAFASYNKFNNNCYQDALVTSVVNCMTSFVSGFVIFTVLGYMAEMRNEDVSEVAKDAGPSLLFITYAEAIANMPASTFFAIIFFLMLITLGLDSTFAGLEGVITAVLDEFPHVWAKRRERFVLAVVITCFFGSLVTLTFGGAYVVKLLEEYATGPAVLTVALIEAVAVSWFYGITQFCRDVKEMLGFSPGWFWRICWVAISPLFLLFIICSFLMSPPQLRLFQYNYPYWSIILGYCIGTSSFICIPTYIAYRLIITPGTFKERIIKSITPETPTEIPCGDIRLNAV
Chain of Sodium-dependent noradrenaline transporter (P23975 whole entry): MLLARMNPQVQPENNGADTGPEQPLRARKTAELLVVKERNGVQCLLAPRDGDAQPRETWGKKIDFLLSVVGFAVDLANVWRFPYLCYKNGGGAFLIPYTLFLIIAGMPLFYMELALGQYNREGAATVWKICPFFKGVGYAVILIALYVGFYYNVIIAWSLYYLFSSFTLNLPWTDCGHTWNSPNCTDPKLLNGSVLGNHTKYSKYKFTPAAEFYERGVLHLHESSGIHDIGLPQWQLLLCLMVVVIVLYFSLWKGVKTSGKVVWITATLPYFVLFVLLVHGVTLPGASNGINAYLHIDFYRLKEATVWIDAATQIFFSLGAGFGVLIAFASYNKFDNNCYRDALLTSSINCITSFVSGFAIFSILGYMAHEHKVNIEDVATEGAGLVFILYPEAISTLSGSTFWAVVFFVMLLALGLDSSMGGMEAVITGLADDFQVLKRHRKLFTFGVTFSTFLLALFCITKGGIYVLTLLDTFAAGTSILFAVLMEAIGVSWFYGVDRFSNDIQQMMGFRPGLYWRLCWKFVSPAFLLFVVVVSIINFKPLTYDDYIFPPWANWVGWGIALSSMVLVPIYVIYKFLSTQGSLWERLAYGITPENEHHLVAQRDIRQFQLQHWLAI

In the case of `Cc1ccccc1O[C@@H](c1ccccc1)[C@@H]1CNCCO1`, the Ki [1] is reported as 0.327 µM, the Ki [2] is reported as 0.00102 µM and the Ratio Ki [3] is reported as 92. For the same compound, the Ratio Ki [4] was 321, the Ki [5] was 0.093 µM and the logD [6] was 2.04.

Source: ChEMBL document CHEMBL1139340, “Synthesis, radiosynthesis, and biological evaluation of carbon-11 and fluorine-18 labeled reboxetine analogues: potential positron emission tomography radioligands for in vivo imaging of the norepinephrine transporter” (J Med Chem, 2009)
